Consider 1 molecule from ChEMBL document CHEMBL4411261, “Down-Regulation of the Androgen Receptor by G-Quadruplex Ligands Sensitizes Castration-Resistant Prostate Cancer Cells to Enzalutamide” (J Med Chem, 2018).

Activity calls are given as the source filed them. The rule behind the calls is not given here.

One assay relates to PC-3. Kind of assay: Cytotoxicity against human PC3 cells assessed as reduction in cell viability after 48 hrs by MTS assay. The assay is classed as functional, cell-based. To be noted: PC-3, 48 h. The procedure, abridged:
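Cells kept in RPMI-1640 with 10% fetal calf serum, 37 °C, 5% CO2. Seeded, after 24 h treated with 0.0001, 0.001, 0.01, 0.1, 1 and 10 μM compound (DMSO stocks freshly diluted in medium) for 48 h. MTS added 4 h, absorbance 490 nm; IC50 from curves of % viability inhibition versus DMSO-treated cells against log concentration.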
For orientation: Tetrazolium dyes change colour on reduction, which living cells bring about.

A short description of assay [1]: Stabilization of AGTGAGAGTGAGAGAGAGAGTGAGAGTGAGAGTGA/TCACTCTCACTCTCACTCTCTCTCTCACTCTCACT dsDNA (unknown origin) assessed as assessed as effect on conformational change at 16 uM after 16 hrs in presence of 100 mM K+ by CD spectra analysis. The essentials: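 CD: oligos at 4 μM final in 10 mM lithium cacodylate pH 7.4, 100 mM KCl, annealed 95 °C 5 min then 4 h room temperature; duplex from equimolar strands. Ligand 16 μM final, 16 h room temperature. Spectra 230−320 nm, 5 mm cell, two scans averaged at 20 °C, buffer-subtracted; melting from spectra 20−90 °C in 5 °C steps.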

Assay [2] relates to Quadruplex DNA. Kind of assay: Stabilization of AR G-quadruplex oligonucleotide in human 22Rv1 cells assessed as reduction in basal AKT1 levels at IC50 after 48 hrs by Western immunoblot assay. The assay is classed as cell-based. Background: Immunoblotting shows a protein as a band on a membrane.
In assay [3] the test system is Quadruplex DNA. Description: Stabilization of AR G-quadruplex oligonucleotide in human 22Rv1 cells assessed as regulation of ERBB2 mRNA expression at IC50 after 48 hrs by RT-PCR analysis. In kind it is cell-based. The essentials:
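Transcripts quantified by TaqMan real-time PCR with RNaseP as normalizer; relative quantity versus untreated cells by the 2−ΔΔCt method. Panel genes measured with a 92-gene cancer-mechanism TaqMan array.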

Usually IC50 stands for the concentration at which inhibition is half-maximal. Turning to `CN(C)CCCn1c(=O)c2ccc3c(=O)n(CCCN(C)C)c(=O)c4c5[nH]c6ccccc6[nH]c5c(c1=O)c2c34.Cl.Cl`, in the assay on PC-3, the IC50 is 180 nM. Also, the outcome in assay [1] was inactive. The result in the assay on Quadruplex DNA [2] and with Quadruplex DNA [3] was Active.
